{
  "source": "paper PMC12178318",
  "about": "(Cancer, 2025)",
  "key": {"[1]": {"test_system": "patients with mycosis fungoides or Sézary syndrome", "details": "cited from earlier work"}, "[2]": {"test_system": "patients with advanced solid tumors", "assay": "Phase 1 safety and tolerability", "type": "in vivo, human", "details": "any cycle, N = 36", "in_short": "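Adults (≥18 y) with locally advanced or metastatic solid tumours who had failed available therapy. They took oral test compound at 0.3–100 mg once daily alone for 28 days (cycle 0), then with IV anti-CCR4 antibody 1 mg/kg weekly (cycle 1) and every 2 weeks thereafter. AEs were coded by MedDRA 19.0 and graded by CTCAE 4.03, with relatedness judged by investigators. The DLT window was 56 days. Patients receiving any dose were counted as frequency and percentage.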"}, "[3]": {"details": "184 mogamulizumab-treated patients, MAVORIC"}},
  "data": [
    {"substance": "mogamulizumab: recombinant, humanized monoclonal antibody of immunoglobulin G1-κ targeting CCR4", "values": [
      {"measurement": "IRRs, patients", "setting": "[1]; [3]", "value": 33, "unit": "%"},
      {"measurement": "drug eruptions, patients", "setting": "[1]; [3]", "value": 24, "unit": "%"},
      {"measurement": "long-term responders who experienced drug eruptions", "setting": "[1]; post hoc analysis of MAVORIC", "value": 60, "unit": "%"},
      {"measurement": "IRRs related (TRAE) to the named drug, patients", "setting": "[2]", "value": 39, "unit": "%"},
      {"measurement": "drug eruption related (TRAE) to the named drug, patients", "setting": "[2]", "value": 50, "unit": "%"},
      {"measurement": "nausea related (TRAE) to the named drug, patients", "setting": "[2]", "value": 14, "unit": "%"}
    ]}
  ]
}
